Experiment [1] can be described thus: reduced viability of SK-BR-3 breast cancer cells – cell-based, 24 h, human, pilot screen (AID 572;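 active means viability at or below 10% of carrier control in both of two separate runs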;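 further: compound exposure lasted between 18 and 24 h rather than exactly 24 h; 100% = carrier-treated control wells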). As to conditions: SK-BR-3 viability, CellTiter-Glo luminescence, at 10 µM, stronger effect = lower value.
Experiment [2] is described as follows: HUVEC growth inhibition – cell-based, human, primary screen (AID 575;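 active means viability at or below 30% in both replicate assays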;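 further: 100% = median of untreated cell wells with 0.1% DMSO on each plate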). As to conditions: HUVEC proliferation, CellTiter-Glo luminescence, 72 h; at 10 µM; stronger effect = lower value. The method in brief:
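material = primary HUVEC, no more than 12 passages | input = 1250 cells per well | controls = vehicle and MePR control wells | measured by = CTG luminescence | times = 72 h compound incubation | format = collagen-coated 384-well format | read-out = % viability vs DMSO wells | doses = single 10 µM dose, 0.1% DMSO, from 5x medium stock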

The nature of experiment [3]: H69AR cell proliferation blockers – human, duplicate replicates, primary screen (AID 580).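 Further: 100% = mean luminescence of untreated wells and 0% = no signal.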 As to conditions: H69AR lung tumor cells viability, ATP luminescence, 72 h; at 10 µM; stronger effect = lower value.
The nature of experiment [4]: MRP1 drug-resistance reversers in H69AR cells – cell-based, doxorubicin co-treatment, pilot screen (AID 601;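 active means viability loss from added drug above about 55%, and viability with drug at most 40%, in both replicates, limit read from the data, passing the limit was not always enough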). As to conditions: CellTiter-Glo, 72 h, at 10 µM; for differential viability (reversal): stronger effect = higher value.
Experiment [5] in a line: yeast transport mutant growth inhibition pilot in 384-well plates, post-Golgi transport modulator project (AID 636; in the data active means inhibition above about 31%). The settings on record: absorbance 615 nm, about 18 h, stronger effect = higher value.
The nature of experiment [6]: growth suppression of yeast trafficking mutant, preliminary HTS, modulators of trafficking downstream of Golgi apparatus project, 1536-format plate, OD 615 nm (AID 637; in the data active means inhibition above about 30%). As to conditions: yeast transport mutant growth, absorbance 615 nm, 18 h; stronger effect = higher value.
Setting [7] is: H69AR cells + 2 uM doxorubicin, measured here: viability with 2 uM doxorubicin, stronger effect = lower value.
The mark [8] stands for this setting: H69AR cells, compound alone cytotoxicity.

Several values for one entry are separate records, joined by “and”; a condition that tells them apart may be missing. Equal entries are not always repeated. Activity calls are given as the source filed them.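 How the source made its calls, unless noted: active means viability at or under a set limit in both replicates, limit being median viability minus 3 SD (cut at about 48% in these data, passing the limit was not always enough); inconclusive means at or under the limit in just one replicate; inactive means at or above the limit in both replicates.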

One may read the viability as a read-out of living cells in per cent, often relative to untreated cells. In general, inhibition refers to the drop in the measured response relative to a control, in per cent.

With `Cn1c(=O)c2c(nc(Br)n2CCSc2nnnn2-c2ccccc2)n(C)c1=O`, the viability is 76% (inactive) in experiment [1]; 105% (inactive) in experiment [2]; 80.4% (inactive) in experiment [3]; 95.3% in experiment [4] (setting [7]); 80.4% in experiment [4] (setting [8]). The differential viability (reversal) in experiment [4] (H69AR cells + 2 uM doxorubicin) is -14.9% (inactive). Moreover, the values for the inhibition in experiment [5] and in experiment [6] were -4.59% (inactive) and -7.27% (inactive), respectively.

`Cc1cc(NC(=O)c2ccccc2)ncc1NC(=O)c1ccco1`: the viability in experiment [1] was 94% (inactive); in experiment [2] it was 96.2% (inactive); in experiment [3], 109% (inactive); in experiment [4] (setting [7]), 99.9%; in experiment [4] (setting [8]) it was 109%. Also, the differential viability (reversal) in experiment [4] (H69AR cells + 2 uM doxorubicin) was 9.27% (inactive). Besides, the inhibition is -4.42% (inactive) in experiment [5] and 0.32% (inactive) in experiment [6].

On to `CCOc1ccc(CCNc2nc3c(c(=O)n(C)c(=O)n3C)n2CC)cc1OCC`, for which the viability in experiment [1] was 108% (inactive); in experiment [2], 101% (inactive); in experiment [3] it was 88.9% (inactive); in experiment [4] (setting [7]), 87%; in experiment [4] (setting [8]) it was 88.9%. The differential viability (reversal) in experiment [4] (H69AR cells + 2 uM doxorubicin) is 1.88% (inactive). The values for the inhibition in experiment [5] and in experiment [6] were -1.73% (inactive) and 3.27% (inactive), respectively.

As to `O=C(Cn1c(=O)oc2ccccc21)N1CCN(c2ccccc2)CC1`, the viability is 94% (inactive) in experiment [1]; 104% (inactive) in experiment [2]; 88.8% (inactive) in experiment [3]; 92.1% in experiment [4] (setting [7]); 88.8% in experiment [4] (setting [8]). For the same compound, in experiment [4] (H69AR cells + 2 uM doxorubicin), the differential viability (reversal) was -3.33% (inactive). Further, the figures for the inhibition in experiment [5] and in experiment [6] were -8.63% (inactive) and 8.18% (inactive), respectively.

For the compound `CCCCOc1cc(C(=O)NCCN(CC)CC)c2ccccc2n1`, the viability was 99% (inactive) and 112% (inactive) in experiment [1]; 53.4% (inactive) and 59.6% (inactive) in experiment [2]; 89.5% (inactive) and 84.4% (inactive) in experiment [3]; 81.4% and 66.6% in experiment [4] (setting [7]); 89.5% and 84.4% in experiment [4] (setting [8]). Moreover, the differential viability (reversal) in experiment [4] (H69AR cells + 2 uM doxorubicin) is 8.11% (inactive) and 17.8% (inactive). The inhibition in experiment [5] was -2.86% (inactive) and -0.26% (inactive); in experiment [6], 0.33% (inactive) and 6.5% (inactive).

For the compound `COc1cccc2sc(NC(=O)c3ccc(S(=O)(=O)N4CCOCC4)cc3)nc12`, the viability is 113% (inactive) in experiment [1]; 85.5% (inactive) in experiment [2]; 86.7% (inactive) in experiment [3]; 69.8% in experiment [4] (setting [7]); 86.7% in experiment [4] (setting [8]). Also, the differential viability (reversal) in experiment [4] (H69AR cells + 2 uM doxorubicin) was 16.8% (inactive). Besides, the inhibition in experiment [5] is -7.16% (inactive); in experiment [6], -8.18% (inactive).

As for `COc1ccc(S(=O)(=O)Nc2cccc(C)n2)c2ccccc12`, the viability in experiment [1] is 94% (inactive); in experiment [2], 109% (inactive); in experiment [3], 100% (inactive); in experiment [4] (setting [7]) it was 86.2%; in experiment [4] (setting [8]), 100%. For the same compound, the differential viability (reversal) in experiment [4] (H69AR cells + 2 uM doxorubicin) is 13.8% (inactive). The inhibition in experiment [5] was -2.08% (inactive); in experiment [6], 4.43% (inactive).

On to `COc1ccc(C2C(C(=O)c3sc(C)nc3C)=C(O)C(=O)N2CCN(C)C)cc1` (centres undefined), for which the viability in experiment [1] was 106% (inactive); in experiment [2] it was 106% (inactive); in experiment [3] it was 93.1% (inactive); in experiment [4] (setting [7]), 80.7%; in experiment [4] (setting [8]) it was 93.1%. Further, the differential viability (reversal) in experiment [4] (H69AR cells + 2 uM doxorubicin) was 12.4% (inactive). Further, the inhibition is -8% (inactive) in experiment [5] and 4.36% (inactive) in experiment [6].

On to `CCN(C(=O)c1cccs1)c1nnc(-c2ccncc2)s1`, for which the viability in experiment [1] was 105% (inactive); in experiment [2] it was 120% (inactive); in experiment [3] it was 92.5% (inactive); in experiment [4] (setting [7]) it was 85.5%; in experiment [4] (setting [8]), 92.5%. Besides, the differential viability (reversal) in experiment [4] (H69AR cells + 2 uM doxorubicin) is 7.03% (inactive). Further, the inhibition in experiment [5] was -3.33% (inactive); in experiment [6] it was 2.91% (inactive).

For `CCC(CCC(=O)Nc1cccc(C(=O)O)c1)C(=O)O` (centres undefined), the viability was 62% (inactive) in experiment [1]; 107% (inactive) in experiment [2]; 103% (inactive) in experiment [3]; 101% in experiment [4] (setting [7]); 103% in experiment [4] (setting [8]). The differential viability (reversal) in experiment [4] (H69AR cells + 2 uM doxorubicin) was 2.19% (inactive). Further, the results for the inhibition in experiment [5] and in experiment [6] were -0.82% (inactive) and 2.36% (inactive), respectively.

On to `N[C@@H](C(=O)N[C@@H]1C(=O)N2C(C(=O)O)=C(Cl)CS[C@H]12)c1ccccc1`, for which the viability is 108% (inactive) in experiment [1]; 98% (inactive) in experiment [2]; 114% (inactive) in experiment [3]; 103% in experiment [4] (setting [7]); 114% in experiment [4] (setting [8]). Moreover, the differential viability (reversal) in experiment [4] (H69AR cells + 2 uM doxorubicin) was 10.7% (inactive). For the same compound, the inhibition was -2.6% (inactive) in experiment [5] and 4.83% (inactive) in experiment [6].

On to `CNC(=O)NCCN1CCCC1=O`, for which the viability in experiment [1] was 110% (inactive); in experiment [2] it was 112% (inactive); in experiment [3] it was 102% (inactive); in experiment [4] (setting [7]), 87.5%; in experiment [4] (setting [8]), 102%. In experiment [4] (H69AR cells + 2 uM doxorubicin), the differential viability (reversal) is 14.5% (inactive). Besides, the inhibition in experiment [5] is -5% (inactive); in experiment [6], -3.09% (inactive).

As to `CCC1Oc2ccc(C)cc2N(CC(=O)NCCCN2CCCCC2CC)C1=O` (centres undefined), the viability in experiment [1] was 99% (inactive); in experiment [2], 83.7% (inactive); in experiment [3], 87.5% (inactive); in experiment [4] (setting [7]) it was 93.9%; in experiment [4] (setting [8]) it was 87.5%. In experiment [4] (H69AR cells + 2 uM doxorubicin), the differential viability (reversal) is -6.5% (inactive). The inhibition in experiment [5] is -0.78% (inactive); in experiment [6] it was -0.66% (inactive).

As to `O=C1c2ccccc2C(=O)N1c1cccc(-c2nc3ccccc3o2)c1`, the viability is 114% (inactive) in experiment [1]; 72.5% (inactive) in experiment [2]; 111% (inactive) in experiment [3]; 103% in experiment [4] (setting [7]); 111% in experiment [4] (setting [8]). Also, the differential viability (reversal) in experiment [4] (H69AR cells + 2 uM doxorubicin) is 7.94% (inactive). Moreover, the inhibition in experiment [5] was -4.13% (inactive); in experiment [6], -3.09% (inactive).

With `O=C(NCc1ccco1)c1cc2cc3ccc(Cl)cc3nc2o1`, the viability in experiment [1] was 90% (inactive); in experiment [2], 21.4% (active); in experiment [3], 2.59% (active); in experiment [4] (setting [7]) it was 2.98%; in experiment [4] (setting [8]), 2.59%. The differential viability (reversal) in experiment [4] (H69AR cells + 2 uM doxorubicin) was -0.39% (inactive). For the same compound, the inhibition was -0.65% (inactive) in experiment [5] and 0% (inactive) in experiment [6].

Regarding `O=C(O)CCn1c(=O)c2ccccc2c2ccccc2c1=O`, the viability in experiment [1] was 87% (inactive); in experiment [2], 109% (inactive); in experiment [3], 100% (inactive); in experiment [4] (setting [7]) it was 94.8%; in experiment [4] (setting [8]), 100%. The differential viability (reversal) in experiment [4] (H69AR cells + 2 uM doxorubicin) was 5.16% (inactive). The inhibition is 0.14% (inactive) in experiment [5] and -8.06% (inactive) in experiment [6].

In the case of `Cc1ccc2c(c1C)NC(=O)C2(O)CC(=O)c1ccc2c(c1)OCO2` (centres undefined), the viability is 88% (inactive) in experiment [1]; 83.2% (inactive) in experiment [2]; 88% (inactive) in experiment [3]; 94% in experiment [4] (setting [7]); 88% in experiment [4] (setting [8]). For the same compound, the differential viability (reversal) in experiment [4] (H69AR cells + 2 uM doxorubicin) was -5.94% (inactive). The results for the inhibition in experiment [5] and in experiment [6] were -1.1% (inactive) and 2.9% (inactive), respectively.

As for `COc1cc2cc(C(c3nnnn3C3CCCC3)N(C)C3CCCCC3)c(=O)[nH]c2cc1OC` (centres undefined), the viability in experiment [1] was 81% (inactive); in experiment [2], 85.2% (inactive); in experiment [3], 81.9% (inactive); in experiment [4] (setting [7]), 86.2%; in experiment [4] (setting [8]), 81.9%. For the same compound, the differential viability (reversal) in experiment [4] (H69AR cells + 2 uM doxorubicin) is -4.31% (inactive). The inhibition is -1.3% (inactive) in experiment [5] and -2.13% (inactive) in experiment [6].

Source of the values: PubChem BioAssay.
